Experiments:
P388 [1] = experiment: Antitumor activity against mouse P388 cells allografted mouse assessed as host survival at 20 mg/kg, ip qd for 9 days relative to control; type: functional; conditions: route intraperitoneal
Method in brief: (§1)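 NCI protocol: groups of five to ten mice inoculated ip with approximately 10^6 P-388 or L1210 cells. Drug given over a range of dose levels starting 24 h after implantation, once daily for 9 consecutive days. Survival expressed as %T/C = (average survival of treated)/(average survival of control) × 100.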

P388 [2] = experiment: Antitumor activity against mouse P388 cells allografted mouse assessed as host survival at 40 mg/kg, ip qd for 9 days relative to control; type: functional; conditions: route intraperitoneal; method in brief: as §1
P388 [3] = experiment: Antitumor activity against mouse P388 cells allografted mouse assessed as host survival at 60 mg/kg, ip qd for 9 days relative to control; type: functional; conditions: route intraperitoneal; method in brief: as §1
Mus musculus [4] = experiment: Toxicity in mouse L1210 cells allografted mouse at 50 mg/kg, ip qd for 9 days; type: organism-based; parameters: dose 50 mg/kg, route intraperitoneal; conditions: in vivo, 216 h
Method in brief: (§2)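 Groups of five to ten mice were inoculated ip with about 10^6 L1210 cells and dosed once daily for 9 consecutive days beginning 24 h post-implantation. Toxicity was taken as the average body weight change at the end of drug treatment.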

Mus musculus [5] = experiment: Toxicity in mouse L1210 cells allografted mouse at 60 mg/kg, ip qd for 9 days; type: organism-based; parameters: dose 60 mg/kg, route intraperitoneal; conditions: in vivo, 216 h; method in brief: as §2
L1210 [6] = experiment: Antitumor activity against mouse L1210 cells allografted mouse assessed as host survival at 50 mg/kg, ip qd for 9 days relative to control; type: functional; conditions: route intraperitoneal; method in brief: as §1
L1210 [7] = experiment: Antitumor activity against mouse L1210 cells allografted mouse assessed as host survival at 60 mg/kg, ip qd for 9 days relative to control; type: functional; conditions: route intraperitoneal; method in brief: as §1
Mus musculus [8] = experiment: Toxicity in mouse P388 cells allografted mouse at 20 mg/kg, ip qd for 9 days; type: organism-based; parameters: dose 20 mg/kg, route intraperitoneal; conditions: in vivo, 216 h
Method in brief: (§3)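 NCI protocol. Groups of five to ten mice were inoculated intraperitoneally with about 10^6 tumor cells. Drug was given ip once daily for 9 consecutive days, starting 24 h after tumor implantation, over a range of dose levels. Toxicity was read as the average body weight change at the end of drug treatment.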

Mus musculus [9] = experiment: Toxicity in mouse P388 cells allografted mouse at 40 mg/kg, ip qd for 9 days; type: organism-based; parameters: dose 40 mg/kg, route intraperitoneal; conditions: in vivo, 216 h; method in brief: as §3
Mus musculus [10] = experiment: Toxicity in mouse P388 cells allografted mouse at 60 mg/kg, ip qd for 9 days; type: organism-based; parameters: dose 60 mg/kg, route intraperitoneal; conditions: in vivo, 216 h; method in brief: as §3
Mus musculus [11] = experiment: Toxicity in mouse P388 cells allografted mouse at 80 mg/kg, ip qd for 9 days; type: organism-based; parameters: dose 80 mg/kg, route intraperitoneal; conditions: in vivo, 216 h; method in brief: as §3
Mus musculus [12] = experiment: Toxicity in mouse P388 cells allografted mouse at 70 mg/kg, ip qd for 9 days; type: organism-based; parameters: dose 70 mg/kg, route intraperitoneal; conditions: in vivo, 216 h; method in brief: as §3
Mus musculus [13] = experiment: Toxicity in mouse P388 cells allografted mouse at 90 mg/kg, ip qd for 9 days; type: organism-based; parameters: dose 90 mg/kg, route intraperitoneal; conditions: in vivo, 216 h; method in brief: as §3
P388 [14] = experiment: Antitumor activity against mouse P388 cells allografted mouse assessed as host survival at 80 mg/kg, ip qd for 9 days relative to control; type: functional; conditions: route intraperitoneal; method in brief: as §1
P388 [15] = experiment: Antitumor activity against mouse P388 cells allografted mouse assessed as host survival at 70 mg/kg, ip qd for 9 days relative to control; type: functional; conditions: route intraperitoneal; method in brief: as §1
P388 [16] = experiment: Antitumor activity against mouse P388 cells allografted mouse assessed as host survival at 90 mg/kg, ip qd for 9 days relative to control; type: functional; conditions: route intraperitoneal; method in brief: as §1
Mus musculus [17] = experiment: Toxicity in mouse L1210 cells allografted mouse at 70 mg/kg, ip qd for 9 days; type: organism-based; parameters: dose 70 mg/kg, route intraperitoneal; conditions: in vivo, 216 h; method in brief: as §2
Mus musculus [18] = experiment: Toxicity in mouse L1210 cells allografted mouse at 80 mg/kg, ip qd for 9 days; type: organism-based; parameters: dose 80 mg/kg, route intraperitoneal; conditions: in vivo, 216 h; method in brief: as §3
Mus musculus [19] = experiment: Toxicity in mouse L1210 cells allografted mouse at 90 mg/kg, ip qd for 9 days; type: organism-based; parameters: dose 90 mg/kg, route intraperitoneal; conditions: in vivo, 216 h; method in brief: as §3
L1210 [20] = experiment: Antitumor activity against mouse L1210 cells allografted mouse assessed as host survival at 70 mg/kg, ip qd for 9 days relative to control; type: functional; conditions: route intraperitoneal; method in brief: as §1
L1210 [21] = experiment: Antitumor activity against mouse L1210 cells allografted mouse assessed as host survival at 80 mg/kg, ip qd for 9 days relative to control; type: functional; conditions: route intraperitoneal; method in brief: as §1
L1210 [22] = experiment: Antitumor activity against mouse L1210 cells allografted mouse assessed as host survival at 90 mg/kg, ip qd for 9 days relative to control; type: functional; conditions: route intraperitoneal; method in brief: as §1
Mus musculus [23] = experiment: Toxicity in mouse B16 cells allografted mouse at 116.7 mg/kg, ip qd for 9 days; type: organism-based; parameters: dose 116.7 mg/kg, route intraperitoneal; conditions: in vivo, 216 h
Method in brief: (§4)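 Mice bearing B16 melanoma, dosed ip once daily for 9 days from 24 h after tumor implantation. Toxicity is recorded as the average body weight change at the end of drug treatment.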

Mus musculus [24] = experiment: Toxicity in mouse B16 cells allografted mouse at 70 mg/kg, ip qd for 9 days; type: organism-based; parameters: dose 70 mg/kg, route intraperitoneal; conditions: in vivo, 216 h; method in brief: as §4
Mus musculus [25] = experiment: Toxicity in mouse B16 cells allografted mouse at 42 mg/kg, ip qd for 9 days; type: organism-based; parameters: dose 42 mg/kg, route intraperitoneal; conditions: in vivo, 216 h; method in brief: as §4
B16 [26] = experiment: Antitumor activity against mouse B16 cells allografted mouse assessed as host survival at 116.7 mg/kg, ip qd for 9 days relative to control; type: functional; conditions: route intraperitoneal
Method in brief: (§5)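 B16 melanoma-bearing mice given drug ip once daily for 9 days, starting 24 h after tumor implantation. Read-out is average survival in days, expressed as %T/C = (average survival of treated mice)/(average survival of control mice) × 100.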

B16 [27] = experiment: Antitumor activity against mouse B16 cells allografted mouse assessed as host survival at 70 mg/kg, ip qd for 9 days relative to control; type: functional; conditions: route intraperitoneal; method in brief: as §5
B16 [28] = experiment: Antitumor activity against mouse B16 cells allografted mouse assessed as host survival at 42 mg/kg, ip qd for 9 days relative to control; type: functional; conditions: route intraperitoneal; method in brief: as §5
P388 [29] = experiment: Antitumor activity against mouse P388 cells allografted mouse assessed as host survival at 100 mg/kg, ip qd for 9 days relative to control; type: functional; conditions: route intraperitoneal; method in brief: as §1
L1210 [30] = experiment: Antitumor activity against mouse L1210 cells allografted mouse assessed as host survival at 100 mg/kg, ip qd for 9 days relative to control; type: functional; conditions: route intraperitoneal; method in brief: as §1
Mus musculus [31] = experiment: Toxicity in mouse B16 cells allografted mouse at 360 mg/kg, ip qd for 9 days; type: organism-based; parameters: dose 360 mg/kg, route intraperitoneal; conditions: in vivo, 216 h; method in brief: as §4
Mus musculus [32] = experiment: Toxicity in mouse B16 cells allografted mouse at 216 mg/kg, ip qd for 9 days; type: organism-based; parameters: dose 216 mg/kg, route intraperitoneal; conditions: in vivo, 216 h; method in brief: as §4
Mus musculus [33] = experiment: Toxicity in mouse B16 cells allografted mouse at 130 mg/kg, ip qd for 9 days; type: organism-based; parameters: dose 130 mg/kg, route intraperitoneal; conditions: in vivo, 216 h; method in brief: as §4
B16 [34] = experiment: Antitumor activity against mouse B16 cells allografted mouse assessed as host survival at 360 mg/kg, ip qd for 9 days relative to control; type: functional; conditions: route intraperitoneal; method in brief: as §5
B16 [35] = experiment: Antitumor activity against mouse B16 cells allografted mouse assessed as host survival at 216 mg/kg, ip qd for 9 days relative to control; type: functional; conditions: route intraperitoneal; method in brief: as §5
B16 [36] = experiment: Antitumor activity against mouse B16 cells allografted mouse assessed as host survival at 130 mg/kg, ip qd for 9 days relative to control; type: functional; conditions: route intraperitoneal; method in brief: as §5
[37] = Binding affinity to synthetic melanin at 5.8 mg/100 mL after 15 mins by UV-spectroscopic analysis; type: physicochemical; conditions: 0.25 h
Method in brief: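 Synthetic melanin was made from DL-Dopa with tyrosinase in 0.1 M phosphate pH 6.6 at 37 °C for 4 h. Melanin suspension (1.1 mg dry weight) was mixed with phosphate buffer (0.05 M, pH 6.4, 5% Me2SO), water, and 1 mL of drug solution (5.8 mg/100 mL). The mixture was shaken 15 min at room temperature and filtered. Unbound drug in the filtrate was measured by UV against a drug-free blank.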

CN(C)/N=N\c1ccnc2cc(I)ccc12
T/C (P388 [1]): 117%
T/C (P388 [2]): 130%
T/C (P388 [3]): 127%
Activity (Mus musculus [4]): 4.9%
Activity (Mus musculus [5]): 2.9%
T/C (L1210 [6]): 107%
T/C (L1210 [7]): 131%
Activity (Mus musculus [8]): 10.8%
Activity (Mus musculus [9]): 5.7%
Activity (Mus musculus [10]): -5.2%

CN(C)/N=N\c1ccnc2c(I)cccc12
Activity (Mus musculus [11]): -2.4%
Activity (Mus musculus [12]): 8.2%
Activity (Mus musculus [13]): -1.6%
T/C (P388 [14]): 120%
T/C (P388 [15]): 120%
T/C (P388 [16]): 116%
Activity (Mus musculus [17]): 7.7%
Activity (Mus musculus [18]): -6.9%
Activity (Mus musculus [19]): -7%
T/C (L1210 [20]): 127%
T/C (L1210 [21]): 129%
T/C (L1210 [22]): 139%
Activity (Mus musculus [23]): -4.6%
Activity (Mus musculus [24]): -1.5%
Activity (Mus musculus [25]): -1.3%
Survival (B16 [26]): 19.3 days
T/C (B16 [26]): 92%
Survival (B16 [27]): 20.8 days
T/C (B16 [27]): 99%
Survival (B16 [28]): 20 days
T/C (B16 [28]): 97%

CN(C)/N=N/c1[nH]cnc1C(N)=O [DACARBAZINE]
T/C (P388 [29]): 150%
T/C (L1210 [30]): 167%
Activity (Mus musculus [31]): -3%
Activity (Mus musculus [32]): -3.2%
Activity (Mus musculus [33]): -2.9%
Survival (B16 [34]): 16 days
T/C (B16 [34]): 76%
Survival (B16 [35]): 22.8 days
T/C (B16 [35]): 109%
Survival (B16 [36]): 22 days
T/C (B16 [36]): 105%
Activity [37]: 19.3%

From ChEMBL document CHEMBL3244044, “Synthesis and antitumor activity of halogen-substituted 4-(3,3-dimethyl-1-triazeno)quinolines” (J Med Chem, 1978)
